Measured values reported in ChEMBL document CHEMBL1811876 (J Med Chem, 2011).
Calls of active or inactive are those of the source. The rule behind the calls is not given here.

Experiments:
[1] = system: HCT-8; assay: Anticancer activity against human HCT8 cells after 72 hrs by sulforhodamine B assay; assay type: functional; conditions: HCT-8, 72 h
[2] = system: DU-145; assay: Anticancer activity against human DU145 cells after 72 hrs by sulforhodamine B assay; assay type: functional; conditions: DU-145, 72 h
[3] = system: KB; assay: Anticancer activity against human KB cells after 72 hrs by sulforhodamine B assay; assay type: functional
[4] = system: A549; assay: Anticancer activity against human A549 cells after 72 hrs by sulforhodamine B assay; assay type: functional; conditions: A549, 72 h
[5] = Anticancer activity against human KBVIN cells after 72 hrs by sulforhodamine B assay; assay type: functional
[6] = Upregulation of CDT1 expression in human CL1-5 cells by cDNA microarray; assay type: functional, cell-based
[7] = Upregulation of CDC6 expression in human CL1-5 cells at 0.01 ug/mL by RT-PCR analysis after 24 to 48 hrs; assay type: functional, cell-based
[8] = (§1) Upregulation of Cdt1 expression in human CL1-5 cells at 0.01 ug/mL by RT-PCR analysis after 24 to 48 hrs by Western blot; assay type: functional, cell-based
Outline: (§2)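 CL1-5 cells were exposed to the test agent for 24 and 48 h. Cdt1 and CDC6 protein levels were then assessed by Western blot.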

[9] = Upregulation of CDC6 expression in human CL1-5 cells by cDNA microarray; assay type: functional, cell-based; conditions: TDE = time-dependent effect
[10] = as §1; assay type: functional, cell-based; outline: as §2; remark: listed apart in the source
[11] = Upregulation of Cdt1 expression in human CL1-5 cells at 0.01 ug/mL by RT-PCR analysis after 24 to 48 hrs; assay type: functional, cell-based

Row | SMILES | GI50 [1] [µM] | GI50 [2] [µM] | GI50 [3] [µM] | GI50 [4] [µM] | GI50 [5] [µM] | Activity [6] | Activity [7] | Activity [8] | Activity [9] | Activity [10] | Activity [11]
1 | COc1ccc2c3c(c4cc(OC)c(OC)cc4c2c1)C[C@H]1CN(c2ccccc2)CN1C3 | > 20 | > 20 | > 20 | > 20 |  |  |  |  |  |  | 
2 | COc1ccc2c3c(c4cc(OC)c(OC)cc4c2c1)C[C@@H]1CN(CC(C)C)CCN1C3 |  | 12.2 | 11.2 | 12.9 | 9.96 |  |  |  |  |  | 
3 | CCN1CCN2Cc3c(c4cc(OC)c(OC)cc4c4cc(OC)ccc34)C[C@H]2C1 | 9.45 | 10.5 | 8.24 | 7.13 |  |  |  |  |  |  | 
4 | COc1ccc2c3c(c4cc(OC)c(OC)cc4c2c1)C[C@H]1CN(CCc2ccccc2)CN1C3 | 7.47 | 10.2 | 10 | 6.62 |  |  |  |  |  |  | 
5 | COc1ccc2c3c(c4cc(OC)c(OC)cc4c2c1)C[C@@H]1CN(CC2CC2)CCN1C3 |  | > 20 | > 20 | > 20 | 13.4 |  |  |  |  |  | 
6 | COc1ccc2c3c(c4cc(OC)c(OC)cc4c2c1)C[C@@H]1CN(C)CN1C3 | 0.66 | 1 | 0.79 | 0.66 |  |  |  |  |  |  | 
7 | COc1ccc2c3c(c4cc(OC)c(OC)cc4c2c1)C[C@H]1CN(Cc2ccccc2)CCN1C3 |  | > 20 | 16.9 | > 20 | 15.2 |  |  |  |  |  | 
8 | COC(=O)N1CCN2Cc3c(c4cc(OC)c(OC)cc4c4cc(OC)ccc34)C[C@H]2C1 | 12.1 | 12.2 | 11.3 | 10.9 |  |  |  |  |  |  | 
9 | COc1ccc2c3c(c4cc(OC)c(OC)cc4c2c1)C[C@H]1CCN(c2ccccc2)CN1C3 | > 20 | > 20 | > 20 | > 20 |  |  |  |  |  |  | 
10 | COc1ccc2c3c(c4cc(OC)c(OC)cc4c2c1)C[C@H]1CCN(Cc2ccccc2)CN1C3 | > 20 | > 20 | > 20 | > 20 |  |  |  |  |  |  | 
11 | COc1ccc2c3c(c4cc(OC)c(OC)cc4c2c1)C[C@H]1CN(Cc2ccccc2)CN1C3 | 3.63 | 4.95 | 5.7 | 5.3 |  |  |  |  |  |  | 
12 | COc1ccc2c3c(c4cc(OC)c(OC)cc4c2c1)C[C@H]1CCN(C2CC2)CN1C3 | 5.73 | 14.3 | 11.5 | 4.3 |  |  |  |  |  |  | 
13 | COc1ccc2c3c(c4cc(OC)c(OC)cc4c2c1)C[C@H]1CCCCN1C3 [CRYPTOPLEURINE] | 0.00109 | 0.00159 | 0.00151 | 0.00138 |  |  |  |  |  |  | 
14 | COc1ccc2c3c(c4cc(OC)c(OC)cc4c2c1)C[C@@H]1COCCN1C3 | 3.45 | 7.05 | 6.68 | 14 |  |  |  |  |  |  | 
15 | COc1ccc2c3c(c4cc(OC)c(OC)cc4c2c1)C[C@H]1CN(P(=O)(OC)OC)CCN1C3 |  | 14.7 | 8.09 | 12.2 | 10.4 |  |  |  |  |  | 
16 | COc1ccc2c3c(c4cc(OC)c(OC)cc4c2c1)C[C@@H]1CCOCN1C3 | 1.26 | 1.29 | 1.1 | 1.37 |  |  |  |  |  |  | 
17 | COc1ccc2c3c(c4cc(OC)c(OC)cc4c2c1)C[C@H]1CNCCN1C3 | 1.62 | 2.08 | 1.79 | 1.73 |  |  |  |  |  |  | 
18 | COc1ccc2c3c(c4cc(OC)c(OC)cc4c2c1)C[C@H]1CCN(CC(C)C)CN1C3 | 1.36 | 2.3 | 5.06 | 1.52 |  |  |  |  |  |  | 
19 | COc1ccc2c3c(c4cc(OC)c(OC)cc4c2c1)C[C@H]1CN(C(C)=O)CCN1C3 | 13.8 | 11.9 | 15.5 | 11.7 |  |  |  |  |  |  | 

Continued, in another order:

Row | GI50 [1] [µM] | GI50 [2] [µM] | GI50 [3] [µM] | GI50 [4] [µM] | SMILES | GI50 [5] [µM] | Activity [6] | Activity [7] | Activity [8] | Activity [9] | Activity [10] | Activity [11]
20 | 1 | 2.03 | 1.72 | 0.66 | COc1ccc2c3c(c4cc(OC)c(OC)cc4c2c1)C[C@H]1CN(C)CN1C3 |  |  |  |  |  |  | 
21 | 13 | 17.9 | > 20 | > 20 | COc1ccc2c3c(c4cc(OC)c(OC)cc4c2c1)C[C@H]1CN(C2CC2)CCN1C3 |  |  |  |  |  |  | 
22 |  | 13.1 | 12.3 | 14.1 | COc1ccc2c3c(c4cc(OC)c(OC)cc4c2c1)C[C@@H]1CN(C(=O)N(C)C)CCN1C3 | 11.4 |  |  |  |  |  | 
23 |  | 3 | 2.84 | 5.2 | COc1ccc2c3c(c4cc(OC)c(OC)cc4c2c1)C[C@@H]1CCN(N(C)C)CN1C3 | 5.3 |  |  |  |  |  | 
24 |  | 1.46 | 2.22 | 2.48 | COc1ccc2c3c(c4cc(OC)c(OC)cc4c2c1)C[C@@H]1CCN(CCO)CN1C3 | > 20 |  |  |  |  |  | 
25 | 2.37 | 2.97 | 3.08 | 1.78 | COc1ccc2c3c(c4cc(OC)c(OC)cc4c2c1)C[C@H]1CCN(N(C)C)CN1C3 |  |  |  |  |  |  | 
26 |  | 0.025 | 0.036 | 0.022 | COc1ccc2c3c(c4cc(OC)c(OC)cc4c2c1)C[C@H]1CCCN1C3 [(-)-ANTOFINE] |  | Dose-dependent effect | Active | Active | tde | Active | Active
27 |  |  | 0.068 |  | COc1ccc2c3c(c4cc(OC)c(OC)cc4c2c1)CC1CCOCCN1C3 (single isomer, unassigned) |  |  |  |  |  |  | 
28 | 17.8 | 17 | 17.5 | 14.5 | COc1ccc2c3c(c4cc(OC)c(OC)cc4c2c1)C[C@H]1CN(S(C)(=O)=O)CCN1C3 |  |  |  |  |  |  | 
29 |  |  | 0.102 |  | COc1ccc2c3c(c4cc(OC)c(OC)cc4c2c1)C[C@H]1CCCCCN1C3 |  |  | inactive | inactive |  | inactive | inactive
30 | 1.82 | 6.6 | 4.4 | 2 | COc1ccc2c3c(c4cc(OC)c(OC)cc4c2c1)C[C@H]1CN(CC(C)C)CN1C3 |  |  |  |  |  |  | 
31 | 7.41 | 12.6 | 8.62 | 14.1 | COc1ccc2c3c(c4cc(OC)c(OC)cc4c2c1)C[C@H]1CN(CCO)CCN1C3 |  |  |  |  |  |  | 
32 | 18.1 | 15.7 | > 20 | 15 | COc1ccc2c3c(c4cc(OC)c(OC)cc4c2c1)C[C@H]1CN(C(=O)c2ccccc2)CCN1C3 |  |  |  |  |  |  | 
33 |  | 11.9 | 12.1 | 16.4 | COc1ccc2c3c(c4cc(OC)c(OC)cc4c2c1)C[C@@H]1CN(C(=O)c2ccccc2)CCN1C3 | 7.64 |  |  |  |  |  | 
34 | 2.01 | 2.26 | 2.31 | 1.67 | COc1ccc2c3c(c4cc(OC)c(OC)cc4c2c1)C[C@H]1CN(N(C)C)CN1C3 |  |  |  |  |  |  | 
35 | 2.71 | 7.38 | 6.64 | 3.94 | CCCN1C[C@@H]2Cc3c(c4ccc(OC)cc4c4cc(OC)c(OC)cc34)CN2C1 |  |  |  |  |  |  | 
36 |  | 1.2 | 2.1 | 1.12 | COc1ccc2c3c(c4cc(OC)c(OC)cc4c2c1)C[C@@H]1CCN(CC2CC2)CN1C3 | 5.68 |  |  |  |  |  | 
37 | 1.85 | 3.7 | 2.71 | 1.8 | COc1ccc2c3c(c4cc(OC)c(OC)cc4c2c1)C[C@H]1CN(C2CC2)CN1C3 |  |  |  |  |  |  | 
38 | 0.25 | 2.94 | 6.57 | 0.79 | COc1ccc2c3c(c4cc(OC)c(OC)cc4c2c1)C[C@H]1CN(CC2CC2)CCN1C3 |  |  |  |  |  |  | 
39 | 1.45 | 1.82 | 1.66 | 1.79 | COc1ccc2c3c(c4cc(OC)c(OC)cc4c2c1)C[C@H]1CCOCN1C3 |  |  |  |  |  |  | 
40 |  | 4.62 | 3.41 | 2.68 | COc1ccc2c3c(c4cc(OC)c(OC)cc4c2c1)C[C@@H]1CN(Cc2ccccc2)CN1C3 | 1.87 |  |  |  |  |  | 
41 | 10.7 | 1.99 | 1.59 | 5.68 | COc1ccc2c3c(c4cc(OC)c(OC)cc4c2c1)C[C@H]1CCN(CCO)CN1C3 |  |  |  |  |  |  | 
42 | 10.8 | 6.36 | 7.83 | 4.41 | COc1ccc2c3c(c4cc(OC)c(OC)cc4c2c1)C[C@H]1CN(CCO)CN1C3 |  |  |  |  |  |  | 
43 |  | 6.01 | 2.38 | 4.15 | COc1ccc2c3c(c4cc(OC)c(OC)cc4c2c1)C[C@@H]1CN(N(C)C)CN1C3 | 11 |  |  |  |  |  | 
44 | 14 | > 20 | 14.7 | 14.7 | COC(=O)CN1CCN2Cc3c(c4cc(OC)c(OC)cc4c4cc(OC)ccc34)C[C@H]2C1 |  |  |  |  |  |  | 
45 | 6.45 | 7.13 | 5.3 | 9.73 | COc1ccc2c3c(c4cc(OC)c(OC)cc4c2c1)C[C@H]1CN(C)CCN1C3 |  |  |  |  |  |  | 
46 |  | 1.66 | 1.45 | 5.11 | COc1ccc2c3c(c4cc(OC)c(OC)cc4c2c1)C[C@@H]1CCN(CC(C)C)CN1C3 | 7.32 |  |  |  |  |  | 
